# Results from different studies.
# Each line is one published result; the experiments were not run side by side.
# Target: Bone morphogenetic protein receptor type-1B (BMPR1B, Homo sapiens, UniProt O00238)
SMILES,effect on,method,concentration,remaining binding [%]
Cc1cnn2ncc(-c3ccnc(N(C)C)n3)c2c1,binding,,1 µM,67
O=C(Nc1c[nH]nc1C(=O)NC1CCNCC1)c1cc(F)cc(F)c1,binding,competition with immobilised ligand,1 µM,84
COc1ncc2cc3ccccc3nc2c1C#N,cell-free assay,competition with immobilised ligand,5 µM,89
COCCOc1nc(-c2ccc(Cl)nc2)nc2c1CN(C(=O)c1ncn3ccccc13)CC2,cell-free assay,competition with immobilised ligand,0.1 µM,100
O=C(c1ccc(Nc2ncc(Cl)c(-c3cc4ccccc4s3)n2)cc1)N1CCC(N2CCCC2)CC1,binding,competition with immobilised ligand,1 µM,62
CSc1cccnc1N1CCN(Cc2nc3ccccc3[nH]2)CC1,cell-free assay,competition with immobilised ligand,1 µM,80
c1cnn2ncc(-c3ccnc(N4CCC45COC5)n3)c2c1,binding,,1 µM,52
C[C@@H](c1ccc(-n2cnc3c(N)ncnc32)cc1)N1CCc2nn(C)c(Cc3ccccc3)c2C1=O,binding,competition with immobilised ligand,0.1 µM,84
CNC(=O)Nc1ccc2c(c1)[C@@]1(CC2)OC(=O)N(CC(=O)N(Cc2ccc(F)cc2)[C@@H](C)C(F)(F)F)C1=O,cell-free assay,competition with immobilised ligand,1 µM,100
C[C@H]1CCN(c2nccc(-c3cnn4ncccc34)n2)C1,binding,,1 µM,60
Nc1ncc2c(n1)-c1c([nH]c3ccc(C#CC4CC4)cc13)CCCC2,binding,competition with immobilised ligand,1 µM,96
c1cncc(-c2cccc(Nc3nccc(NC4CCCCC4)n3)c2)c1,binding,competition with immobilised ligand,10 µM,47
CCN1CCN(Cc2ccc(C(=O)Nc3ccc(C)c(Oc4ccc5c(c4)CC(=O)N5)c3)cc2C(F)(F)F)CC1,binding,competition with immobilised ligand,1 µM,100
COc1ccc2c(c1)O[C@H](c1ccc(OC)c(OC)c1)C[C@@H]2NC(=O)C1(c2ccc3c(c2)OC(F)(F)O3)CC1,cell-free assay,competition with immobilised ligand,1 µM,100
COc1cnc(Nc2cccc(S(N)(=O)=O)c2)nc1N1CCN(c2ccccc2)C(=O)C1,binding,competition with immobilised ligand,1 µM,100
N[C@H]1CCN(c2nccc(-c3cnn4ncccc34)n2)C1,binding,,1 µM,100
O=C(NCc1ncc(C(F)(F)F)cc1Cl)c1ccc2c(c1)C1(CCS(=O)(=O)CC1)[C@H](C1CC1)N2S(=O)(=O)c1ccc(F)cc1,cell-free assay,competition with immobilised ligand,1 µM,93
CN(c1nccc(-c2cnn3ncccc23)n1)C1CC1,binding,,1 µM,76
O=C(c1ccc(Nc2ncc(Cl)c(-c3ccc(Cl)s3)n2)cc1)N1CCC(N2CCCC2)CC1,binding,competition with immobilised ligand,1 µM,18
CN(C)c1nccc(-c2cnc3ncccn23)n1,binding,,1 µM,82
C[C@@H]1CN(c2cc(-c3nn(C)c4ccc(OC5(C)CC5)cc34)ncn2)C[C@H](C)O1,cell-free assay,competition with immobilised ligand,1 µM,77
O=C(NCCCN1CCOCC1)c1ccc(Nc2nccc(-c3cc4ccccc4s3)n2)cc1,binding,competition with immobilised ligand,1 µM,34
